APJ ag: agonists of human APJ apelin receptor; P35414; CHO-K1 APJ PathHunter beta-arrestin, luminescence; 0% DMSO wells, 100% apelin; activation, % at 20 µM; hit rate 0.11% among 330,000;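 active = activation more than six SD over the plate average, tested at 20 µM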;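 also: 0% = DMSO alone and 100% = apelin-13 at 10 nM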
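Assay system: CHO-K1 APJ beta-arrestin complementation cell line / Compound: single test compound dose, 20 µM final, 1% DMSO / Times: overnight seeding, 90 min compound at 25 °C, 1 h detection / Technique: beta-gal luminescence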
CCR6 antag: antagonists of human CCR6 receptor; hit rate 0.49% among 340,000; CHO-K1 CCR6 PathHunter beta-arrestin, luminescence, CCL20-stimulated; P51684; inhibition, % at 20 µM; AID 493098;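 active = compounds whose inhibition of the agonist-driven luminescence signal at 20 µM reaches about 50%, limit read from the data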;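 also: cells stimulated with CCL20 at 14 nM final; plate controls were DMSO with CCL20 for no effect and DMSO without agonist for full effect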
Target sequence (P51684 whole entry, looked up): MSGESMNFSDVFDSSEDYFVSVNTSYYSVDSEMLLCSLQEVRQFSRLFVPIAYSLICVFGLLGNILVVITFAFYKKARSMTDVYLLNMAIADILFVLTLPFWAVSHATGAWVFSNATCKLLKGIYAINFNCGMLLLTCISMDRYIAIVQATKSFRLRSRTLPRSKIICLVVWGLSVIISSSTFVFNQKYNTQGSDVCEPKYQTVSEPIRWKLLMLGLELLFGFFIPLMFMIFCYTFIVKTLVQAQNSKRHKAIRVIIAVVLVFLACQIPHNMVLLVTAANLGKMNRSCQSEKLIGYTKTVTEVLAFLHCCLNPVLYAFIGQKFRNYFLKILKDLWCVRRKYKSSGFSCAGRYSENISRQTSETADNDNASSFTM
Beta2AR agonist: human beta-2 adrenergic receptor agonism by FAP. P07550. Am2.2-beta2AR cells, FAP receptor internalization, flow cytometry. response, % (test concentration not listed). hit rate 0.43% among 340,000. AID 504454;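 active = response above a set limit, near 3 SD of response in nonfluorescent compounds, cut at about 42% in these data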
Target sequence (P07550 whole entry, looked up): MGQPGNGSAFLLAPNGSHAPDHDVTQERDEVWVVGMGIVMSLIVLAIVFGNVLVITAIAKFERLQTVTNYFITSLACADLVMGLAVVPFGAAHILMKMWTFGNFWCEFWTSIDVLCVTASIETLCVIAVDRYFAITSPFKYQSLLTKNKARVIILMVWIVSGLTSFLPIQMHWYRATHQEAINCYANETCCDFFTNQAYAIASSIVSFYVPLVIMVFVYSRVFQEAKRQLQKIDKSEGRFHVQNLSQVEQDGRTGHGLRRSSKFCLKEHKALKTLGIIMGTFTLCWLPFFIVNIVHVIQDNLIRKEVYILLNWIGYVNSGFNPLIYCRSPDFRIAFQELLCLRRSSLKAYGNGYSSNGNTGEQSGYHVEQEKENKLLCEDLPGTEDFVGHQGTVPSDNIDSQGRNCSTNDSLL
EBI2 block: EBI2 (human) antagonism | P32249 | EBI2 beta-arrestin recruitment, luminescence, 7a,25-OHC stimulated | inhibition, % at 5 µM | hit rate 0.81% among 360,000; in the data active = inhibition above about 38%;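 also: enzyme fragment complementation signal reports receptor beta-arrestin coupling in cells; 0% = agonist plus DMSO wells and 100% = wells without agonist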
APJ antag: antagonists of human APJ apelin receptor; P35414; CHO-K1 APJ beta-arrestin complementation, luminescence; inhibition, % at 20 µM; hit rate 0.32% among 330,000; AID 2521;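 active = inhibition above about 40% at 20 µM, limit read from the data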;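 also: cells challenged with 10 nM apelin-13 agonist together with compound; plate controls were apelin-13 plus DMSO wells for no effect and DMSO wells lacking apelin-13 for full effect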
CXCR6 inh: inhibitors of human CXCR6 receptor; CHO-K1 PathHunter CXCR6 beta-arrestin, luminescence; O00574; inhibition, % at 20 µM; hit rate 0.36% among 360,000; in the data active = inhibition above about 34%, passing the limit was not always enough;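 also: antagonist mode with CXCL16 agonist at 10 nM final; 0% = 10 nM CXCL16 with DMSO and 100% = unstimulated wells without agonist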
EBI2 antag conf: EBI2 (human) antagonism, single concentration confirmation; shares compounds with EBI2 block; EBI2 beta-arrestin luminescence, 7a,25-OHC antagonism; hit rate 29% among 2,400; inhibition, % at 5 µM;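 active = inhibition of at least 50%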
EBI2 ag: EBI2 agonism counter-screen. shares compounds with EBI2 block. EBI2-expressing cells, agonist mode, luminescence, 60 min; 0% vehicle, 100% 7α,25-dihydroxycholesterol control. activation, % at 5 µM. 2,400 tested, under 10 active;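 active = activation of at least 50%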
bGal cs: inhibits E. coli beta-galactosidase, counter-screen for EBI2 antagonists. shares compounds with EBI2 block. purified beta-galactosidase, luminescent Galacton Star, 15 min. inhibition, % at 5 µM. hit rate 1% among 2,400. AID 652176;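 active = replicate-average signal at least 3 plate SD below neutral wells, shown as high inhibition, flagging enzyme-inhibiting false positives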;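 also: 0% = DMSO wells with enzyme and 100% = wells lacking enzyme; higher means stronger loss of beta-gal luminescence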
Starred values were filed as active, the others as inactive; nt = no result shown. Most compounds without a hit are left out; they make up all but 1.8% or so of the library.

SMILES | APJ ag | CCR6 antag | Beta2AR agonist | EBI2 block | APJ antag | CXCR6 inh | EBI2 antag conf | EBI2 ag | bGal cs
O=C(N/N=C/c1cccc(OCc2ccccc2)c1)c1ccc(Br)cc1 | 0.2 | 1.6 | 4.7 | 36.5* | -14.4 | -9.3 | 23.2 | 0.8 | 6.4
COc1ccc2oc(C(=O)N3CCN(C(c4ccccc4)c4ccccc4)CC3)c(C)c2c1 | -0.6 | 19.8 | 3.3 | 91.5* | 10.1 | 5.3 | 68.5* | 2.8 | 8.3
Cc1ccc(C2=CC(=O)C[C@H](c3ccc(F)cc3)C2)cc1 | -3.5 | 25.5 | -3.7 | 70.3* | 8.6 | 11.5 | 36.5 | 1.5 | 6.5
CCCS(=O)(=O)NC(=O)C1(C)CCN(C(=O)Cc2ccc(OC)cc2)C1 (centres undefined) | nt | nt | nt | -3.2 | nt | -2.1 | nt | nt | nt
CCOC(=S)SCC(=O)Nc1nc(-c2ccccc2)cs1 | -0.1 | 8.3 | 15.9 | -9.5 | 6.8 | 8.1 | nt | nt | nt
CC(=O)C1C(c2cccc(F)c2)c2c(n[nH]c2C)CC1(C)O (centres undefined) | -1.8 | -7.1 | 0.0 | -1.9 | -4.6 | -5.2 | nt | nt | nt
N#Cc1ccccc1COc1cccc2c1CCCC2O (centres undefined) | -4.7 | 3.0 | -5.7 | 5.2 | 15.3 | -3.0 | nt | nt | nt
CC1CC(C)CN(CCCNC(=O)C2CCN(c3nnc(-n4cccc4)s3)CC2)C1 (centres undefined) | 6.5 | -3.9 | -9.2 | 1.6 | 5.4 | -2.6 | nt | nt | nt
NC(=O)N/N=C/c1cn(-c2ccccc2)nc1-c1cccs1 | 1.6 | -6.0 | -16.2 | 6.6 | -21.0 | -6.0 | nt | nt | nt
COc1cc(-c2nnc(SCc3c(F)cccc3Cl)o2)cc(OC)c1OC | -2.4 | 8.0 | -5.5 | 41.6* | 1.7 | -2.2 | 46.8 | 0.8 | 0.2
Cc1ccc(-c2nc3ncccn3c2Nc2ccccc2C)o1 | -3.1 | 3.4 | -6.7 | -0.1 | 2.5 | 1.3 | nt | nt | nt
COc1cccc(C(=O)c2c(-c3ccccc3)ncc3cc(OC)c(OC)cc23)c1 | nt | 27.4 | -5.7 | 84.9* | nt | 3.0 | 55.6* | -0.1 | -14.3
CCc1ccc(OCC(=O)Nc2ccc(S(=O)(=O)Nc3ccccn3)cc2)cc1 | -1.7 | 9.5 | 6.8 | 61.5* | 9.7 | -7.0 | 29.2 | -0.5 | 10.7
CCOC(=O)C1=CCN(S(=O)(=O)c2ccccc2Cl)C1c1cccc(Br)c1 (centres undefined) | nt | nt | nt | 56.1* | nt | 3.2 | 20.4 | -0.2 | 4.8
Cc1ccc(SCC(=O)N2CCN(S(=O)(=O)c3cccs3)CC2)cc1 | -2.7 | 7.7 | -1.2 | 76.0* | 5.3 | -1.4 | 49.5 | -1.0 | -8.3
Cc1ccc2c(c1)sc1nc(=O)ccn12 | 0.8 | -2.3 | -5.7 | -2.3 | 2.2 | -6.8 | nt | nt | nt
O=C(NCc1ccccc1)c1ccc(C(=O)NCc2ccccc2)cc1 | nt | 2.2 | -1.0 | 47.5* | nt | 7.5 | 0.6 | -1.2 | -11.4
COc1ccc(CN(C)C(=O)Cc2c[nH]c3ccccc23)cc1 | -1.2 | 11.2 | -1.7 | 52.4* | 1.8 | -3.6 | 31.2 | -0.3 | -8.8
Oc1cccc2c(NC(=S)Nc3ccc(OC(F)F)cc3)cccc12 | 5.2 | 5.9 | 0.7 | 44.5* | -30.7 | -16.3 | 24.4 | -1.5 | -7.8
Cc1ccc(OCC(=O)Nc2ccncc2)c(C)c1 | 1.7 | 2.3 | 4.0 | 3.3 | -1.9 | -5.5 | nt | nt | nt
COc1ccc2oc(C(=O)N3CCN(C/C=C/c4ccccc4)CC3)c(C)c2c1 | 2.7 | 5.7 | -6.7 | 46.1* | 2.7 | 4.7 | 29.7 | 0.1 | -10.6
COc1cc(OC)cc(C(=O)N2CCN(C(=O)c3ccc(-c4ccccc4)cc3)CC2)c1 | -1.4 | -5.7 | 3.7 | 89.0* | -12.2 | 1.0 | 66.9* | -1.2 | -1.1
COCC(=O)N1C[C@H](C)[C@H](OC)CN(C)C(=O)c2cc(NC(=O)Nc3cccc(F)c3)ccc2OC[C@@H]1C | nt | nt | nt | -11.9 | nt | nt | nt | nt | nt
CCOc1cc(/C=N/NC(=O)c2ccc(CN3CCOCC3)cc2)ccc1OCc1ccccc1 | 4.4 | -4.4 | 8.7 | 55.4* | -2.9 | 1.0 | 60.4* | -1.3 | -19.6
CC(C)(C)NS(=O)(=O)c1ccc2[nH]c3c(c2c1)CCCCC3 | -0.1 | -3.8 | 23.1 | 63.1* | -4.3 | -12.7 | 67.2* | 0.8 | 4.8
SMILES | APJ ag | CCR6 antag | Beta2AR agonist | EBI2 block | APJ antag | CXCR6 inh | EBI2 antag conf | EBI2 ag | bGal cs
Cc1cccc(N2CCN(C(=O)c3ccc4ncsc4c3)CC2)c1C | nt | 5.5 | 3.6 | 74.2* | nt | -3.3 | 65.0* | -0.2 | -12.8
CCc1nc2ccc(C(=O)NC(C)(C)C)cn2c1N(CC)Cc1cccc(Br)c1 | nt | nt | nt | 16.3 | nt | -1.0 | nt | nt | nt
Cc1ccc(/C=C/C(=O)c2ccc(C)cc2)cc1 | -1.9 | 1.2 | -1.6 | 61.1* | -2.1 | 1.2 | 66.2* | 2.3 | 2.2
O=C(OCc1nnc(-c2ccc(Cl)cc2)o1)c1ccc(O)cc1 | -2.5 | 15.8 | -7.6 | 5.6 | 9.8 | 7.3 | nt | nt | nt
COCC(C)n1c(SC(C)C(=O)NC2CCCCC2C)nc2ccccc2c1=O (centres undefined) | -5.8 | 17.4 | 4.3 | 23.8 | 18.0 | 1.6 | nt | nt | nt
Cc1ccc(Nc2ccc(NCc3ccccc3)nn2)cc1C | -4.3 | -2.9 | 6.1 | 65.0* | 3.8 | -10.9 | 44.6 | 1.2 | 5.4
COc1ccc(OCCNC(=O)c2cccc(Oc3ccc(C(F)(F)F)cc3[N+](=O)[O-])c2)cc1 | 0.3 | 19.1 | -3.2 | 42.8* | 7.3 | 3.5 | 16.6 | -1.6 | -13.9
COc1ccc(C(=O)/C=C/c2ccccc2F)c(OC(=O)c2ccc([N+](=O)[O-])cc2)c1 | -0.8 | 14.9 | -0.2 | 10.7 | -4.5 | 7.7 | nt | nt | nt
O=C(OCc1ccc(Br)cc1F)c1cc2ccccc2oc1=O | -2.0 | 18.4 | 10.0 | -2.3 | -6.4 | -4.0 | nt | nt | nt
CCSc1nc2ccccc2n1CC(N)=O | 1.8 | -4.1 | 9.9 | -1.7 | -16.6 | -5.3 | nt | nt | nt
O=C(/C=C/c1ccc(Cl)cc1)NC1CC2CCC1C2 (centres undefined) | -2.2 | 20.6 | -6.4 | 62.7* | 1.8 | 2.6 | 23.7 | -0.5 | -8.7

Assay outcomes: PubChem, several laboratories
